Measured values reported in ChEMBL document CHEMBL1137269, “Identification of substituted 4-aminopiperidines and 3-aminopyrrolidines as potent MCH-R1 antagonists for the treatment of obesity” (Bioorg Med Chem Lett, 2006).

Key:
[1] = target: T1, Melanin-concentrating hormone receptor 1 (Homo sapiens, UniProt Q99705); experiment: Binding activity against human MCH-R1
Method in brief: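 Whole-cell competition binding in HEK-293 cells overexpressing MCH-R1 (SLC-1). Cells were incubated with varying compound concentrations plus 25 nM europium-labelled MCH, then washed free of unbound label, and residual bound europium-MCH was quantified. Non-specific binding was defined with unlabelled MCH. Values are means of at least two experiments unless indicated otherwise.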

[2] = target: T1, Melanin-concentrating hormone receptor 1; experiment: Inhibition of MCH-mediated calcium release by CHO cells expressing human MCH-R1; assay type: functional, cell-based

T1 sequence (Q99705 whole entry): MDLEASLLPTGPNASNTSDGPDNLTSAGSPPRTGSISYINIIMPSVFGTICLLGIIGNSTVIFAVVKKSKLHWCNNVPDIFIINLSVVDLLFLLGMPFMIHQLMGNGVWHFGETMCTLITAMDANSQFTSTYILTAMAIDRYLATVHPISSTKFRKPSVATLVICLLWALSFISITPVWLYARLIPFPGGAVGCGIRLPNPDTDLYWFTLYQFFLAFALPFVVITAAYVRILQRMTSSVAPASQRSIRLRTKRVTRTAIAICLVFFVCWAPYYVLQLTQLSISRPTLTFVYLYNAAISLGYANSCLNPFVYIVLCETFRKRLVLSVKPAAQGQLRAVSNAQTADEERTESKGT

Ki [1] [nM] | IC50 [2] [nM] | SMILES
99 |  | COc1cc(OC)cc(C(=O)NC2CCN(Cc3ccc4cc(OC)ccc4c3)CC2)c1
86 |  | COc1cc(OC)cc(C(=O)NC2(C)CCN(Cc3ccc4ccccc4c3)CC2)c1
27 | 62 | COc1cc(OC)cc(C(=O)NC2CCN(Cc3ccc4ccccc4c3)CC2)c1
65 |  | O=C(NC1CCN(Cc2ccc3ccccc3c2)CC1)c1cc(F)cc(F)c1
302 |  | COc1cc(OC)cc(C(=O)NC2CCN(Cc3ccccc3)CC2)c1
29 |  | COc1cccc(C(=O)NC2CCN(Cc3ccc4ccccc4c3)CC2)c1
67 |  | COc1cccc(C(=O)N[C@@H]2CCN(Cc3ccc4ccccc4c3)C2)c1
170 |  | COc1cc(OC)cc(C(=O)N[C@@H]2CCN(Cc3ccc4ccccc4c3)C[C@@H]2C)c1
125 | 109 | O=C(NC1CCN(Cc2ccc3cc(F)ccc3c2)CC1)c1ccccc1
9 |  | O=C(NC1CCN(Cc2ccc3ccccc3c2)CC1)c1cc(F)c(F)c(F)c1
7 | 18 | COc1cc(OC)cc(C(=O)N[C@@H]2CCN(Cc3ccc4ccccc4c3)C2)c1
40 |  | O=C(NCc1ccc(F)c(F)c1)[C@H]1[C@@H]2CN(Cc3ccc4ccccc4c3)C[C@@H]21
18 | 52 | O=C(NC1CCN(Cc2ccc3ccccc3c2)CC1)c1ccc(F)c(F)c1
1000 |  | COc1ccc(C(=O)NC2CCN(Cc3ccc4ccccc4c3)CC2)cc1OC
> 100000 |  | COc1cc(OC)cc(C(=O)NCCCNCc2ccc3ccccc3c2)c1
25 |  | COc1cc(OC)cc(C(=O)NC2CCN(C(C)c3ccc4ccccc4c3)CC2)c1 (centres undefined)
136 |  | COc1cc(OC)cc(C(=O)NC2CCN(CC3CCc4ccccc4C3)CC2)c1 (centres undefined)
286 |  | COc1cc(C(=O)NC2CCN(Cc3ccc4ccccc4c3)CC2)cc(OC)c1OC
570 |  | O=C(NC1CCN(Cc2ccc3ccccc3c2)CC1)c1cccc(O)c1
> 100000 |  | COc1cc(OC)cc(C(=O)NC2CCCN(Cc3ccc4ccccc4c3)C2)c1 (centres undefined)
32 |  | COc1cc(OC)cc(C(=O)NC2CCN(Cc3ccc4cc(F)ccc4c3)CC2)c1
12 |  | COc1cc(OC)cc(C(=O)N[C@@H]2CCN(C(C)c3ccc4ccccc4c3)C2)c1 (some centres undefined)
> 100000 |  | COc1cc(OC)cc(C(=O)NC2CC(C)(C)N(Cc3ccc4ccccc4c3)C(C)(C)C2)c1
62 |  | COc1cc(C(=O)N[C@@H]2CCN(Cc3ccc4ccccc4c3)C2)ccc1F

Second part, the compound before the results:

SMILES | Ki [1] [nM] | IC50 [2] [nM]
CCOc1cc(OCC)cc(C(=O)NC2CCN(Cc3ccc4ccccc4c3)CC2)c1 | 56 | 
COc1cc(OC)cc(C(=O)N[C@@H]2CCN(Cc3ccc4ccccc4c3)C[C@H]2C)c1 | 133 | 
COc1cc(OC)cc(C(=O)N[C@@H]2CCN(Cc3ccccc3)C2)c1 | 8070 | 
O=C(NC1CCN(Cc2ccc3ccccc3c2)CC1)c1ccc(F)cc1 | 36 | 
COc1cc(OC)cc(C(=O)NC2CCN(Cc3cc4ccccc4n3C)CC2)c1 | 142 | 
COc1cc(OC)cc(C(=O)NC2CCN(CCCc3ccccc3)CC2)c1 | > 100000 | 
O=C(NCc1ccc(F)c(F)c1)[C@@H]1[C@@H]2CN(Cc3ccc4ccccc4c3)C[C@@H]21 | > 100000 | 
COc1cc(OC)cc(C(=O)NC2CCN(C/C=C/c3ccccc3)CC2)c1 | 12 | 
COc1cc(OC)cc(C(=O)NC2CCN(Cc3ccc4ccccc4n3)CC2)c1 | 625 | 
COc1cc(OC)cc(C(=O)NC2CCN(CC[C@H](O)c3ccccc3)CC2)c1 | 505 | 
O=C(NC1CCN(Cc2ccc3ccccc3c2)CC1)c1ccc(Cl)cc1 | 232 | 
COc1cc(OC)cc(C(=O)N[C@@H]2CCN(C/C=C/c3ccccc3)C2)c1 | 17 | 42
COc1cc(OC)cc(C(=O)N[C@H]2CCN(Cc3ccc4ccccc4c3)C2)c1 | 484 | 
COc1cc(OC)cc(C(=O)N(C)C2CCN(Cc3ccc4ccccc4c3)CC2)c1 | 169 | 
COc1cc(OC)cc(C(=O)NC2CCN(Cc3ccc(Cl)c(Cl)c3)CC2)c1 | 205 | 
CN(C)c1cccc(C(=O)NC2CCN(Cc3ccc4ccccc4c3)CC2)c1 | 125 | 
O=C(NC1CCN(Cc2ccc3ccccc3c2)CC1)c1ccccc1 | 347 | 948
COc1cc(C(=O)NC2CCN(Cc3ccc4ccccc4c3)CC2)ccc1F | 13 | 
COc1cc(OC)cc(C(=O)N[C@@H]2CCN(C(C)/C=C/c3ccccc3)C2)c1 (some centres undefined) | 23 | 
